A short description of series [1]: In vitro metabolism with rat liver microsomes, LC-MS. The format is in vitro ADME. The settings on record: incubation with rat liver microsomes, phase I. On the technique in general: Liver microsomes are a subcellular fraction often used to study metabolism.
Series [2] has as its system A-549 cells. Kind of series: Cell cycle effects and total cell number. The settings on record: A-549, 24 and 48 h of incubation. The format is cell-based, human. In a few lines:
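A-549 lung adenocarcinoma cells were exposed to a concentration range from under 100 nM to 50 μM for 24 and 48 h. Cells were immunofluorescently imaged for phosphorylated Rb and total DNA content per cell to assign cell-cycle phase and total cell number. IC50 was derived for the reduction in total cell number.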

The structures appear in SMILES notation.

This note sets out measurements from PMC5557401 (Drug Design, Development and Therapy, 2017).

Take `COc1ccc(-c2nc(NN=C3C(=O)Nc4ccc(Br)cc43)c3ccccc3n2)cc1OC` [Compound 7d, 5-Bromo-3-(2-(2-(3,4-dimethoxyphenyl)quinazolin-4-yl) hydrazono)indolin-2-one]: the “Metabolic reaction (in vitro RLMs metabolites)” value in series [1] is “demethylation”. The Cell cycle effects result in series [2] is on record as “no effects on the tested parameters”.

For the compound `CCN(CC)CCNC(=O)c1c(C)[nH]c(/C=C2\C(=O)Nc3ccc(F)cc32)c1C` [Sunitinib, reference compound], the Cell cycle effects entry in series [2] is given as “reduction in the percentage of cells in G1, with corresponding increases in S or G2/M phases”.
